Assay [1] can be described thus: HUVEC growth inhibition – cell-based, human, primary screen (AID 575;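 active = viability at or below 30% in both replicate assays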;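 note: 100% = median of untreated cell wells with 0.1% DMSO on each plate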). The settings on record: HUVEC proliferation, CellTiter-Glo luminescence, 72 h; at 10 µM; stronger effect = lower value. The method in brief:
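system = HUVEC primary cells | amount = 1250 cells/well | buffer or medium = supplemented EBM, 2% fetal bovine serum | dosing = single-point 10 µM, DMSO 0.1% final | times = 72 h compound incubation | detection = CTG luminescence | read-out = % viability relative to median vehicle-well signal on each plate | control set = vehicle and MePR control wells | format = collagen-coated 384-well format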

Assay [2] can be described thus: H69AR cell proliferation blockers – human, duplicate replicates, primary screen (AID 580;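 active = viability at or under a set limit in both replicates, limit being median viability minus 3 SD, cut at about 48% in these data, passing the limit was not always enough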;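 note: 100% = mean luminescence of untreated wells and 0% = no signal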). The settings on record: H69AR lung tumor cells viability, ATP luminescence, 72 h; at 10 µM; stronger effect = lower value.
Assay [3] can be described thus: MRP1 drug-resistance reversers in H69AR cells – cell-based, doxorubicin co-treatment, pilot screen (AID 601). The settings on record: CellTiter-Glo, 72 h, at 10 µM; for differential viability (reversal): stronger effect = higher value.
Assay [4] can be described thus: yeast transport mutant growth inhibition pilot in 384-well plates, post-Golgi transport modulator project (AID 636; in the data active = inhibition above about 31%). Conditions: absorbance 615 nm, about 18 h, stronger effect = higher value.
Assay [5] is described as follows: growth suppression of yeast trafficking mutant, preliminary HTS, modulators of trafficking downstream of Golgi apparatus project, 1536-format plate, OD 615 nm (AID 637; in the data active = inhibition above about 30%). Conditions: yeast transport mutant growth, absorbance 615 nm, 18 h; stronger effect = higher value.
[6] abbreviates: H69AR cells + 2 uM doxorubicin, measured here: viability with 2 uM doxorubicin, stronger effect = lower value.
Setting [7] is: H69AR cells, compound alone cytotoxicity.

The source made the active and inactive calls.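 Rule for the calls, unless noted: active = viability loss from added drug above about 55%, and viability with drug at most 40%, in both replicates (limit read from the data, passing the limit was not always enough); inconclusive = both conditions met in only one replicate; inactive = neither replicate meets both conditions.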

What is called viability is a read-out of living cells in per cent, often relative to untreated cells. Usually inhibition stands for the change of the read-out against control, counted positive when it falls.

With `COC(=O)c1[nH]c2ccc(C)cc2c1NC(=O)CN1CCCc2ccccc21`, the viability in assay [1] was 48.2% (inactive); in assay [2], 67.6% (inactive); in assay [3] (setting [6]), 83.2%; in assay [3] (setting [7]) it was 67.6%. Further, the differential viability (reversal) in assay [3] (H69AR cells + 2 uM doxorubicin) was -15.6% (inactive). Further, the inhibition is -5.73% (inactive) in assay [4] and 0.79% (inactive) in assay [5].

As to `O=c1ccn(Cc2ccccc2Cl)cc1`, the viability in assay [1] was 99.9% (inactive); in assay [2], 88.2% (inactive); in assay [3] (setting [6]), 78.4%; in assay [3] (setting [7]) it was 88.2%. Further, the differential viability (reversal) in assay [3] (H69AR cells + 2 uM doxorubicin) is 9.77% (inactive). Besides, the inhibition in assay [4] is -4.47% (inactive); in assay [5] it was -3.33% (inactive).

For the compound `CC(OC(=O)c1cccc(NS(C)(=O)=O)c1)C(=O)Nc1ccc(N2CCOCC2)cc1` (stereo not given), the viability was 98.9% (inactive) in assay [1], 96% (inactive) in assay [2], 86.1% in assay [3] (setting [6]) and 96% in assay [3] (setting [7]). Moreover, in assay [3] (H69AR cells + 2 uM doxorubicin), the differential viability (reversal) was 9.84% (inactive). Further, the figures for the inhibition in assay [4] and in assay [5] were 0.78% (inactive) and -2.54% (inactive), respectively.

With `NC(=O)c1sc2nc3c(c(-c4ccco4)c2c1N)CCC3`, the viability was 75.7% (inactive) in assay [1], 81.4% (inactive) in assay [2], 98.2% in assay [3] (setting [6]) and 81.4% in assay [3] (setting [7]). The differential viability (reversal) in assay [3] (H69AR cells + 2 uM doxorubicin) is -16.8% (inactive). Also, the inhibition in assay [4] is -5.47% (inactive); in assay [5] it was -8.57% (inactive).

On to `Cc1nc2ccc(NC(=O)NCc3ccco3)cc2s1`, for which the viability is 103% (inactive) in assay [1], 90.6% (inactive) in assay [2], 83.2% in assay [3] (setting [6]) and 90.6% in assay [3] (setting [7]). Also, the differential viability (reversal) in assay [3] (H69AR cells + 2 uM doxorubicin) was 7.41% (inactive). Moreover, the inhibition was -4.67% (inactive) in assay [4] and 9.37% (inactive) in assay [5].

As to `CCOC(=O)NC(c1ccccc1)C1CCCCC1=O` (stereo not given), the viability is 103% (inactive) in assay [1], 94.2% (inactive) in assay [2], 88.3% in assay [3] (setting [6]) and 94.2% in assay [3] (setting [7]). Besides, in assay [3] (H69AR cells + 2 uM doxorubicin), the differential viability (reversal) is 5.88% (inactive). Also, the inhibition in assay [4] was -3.64% (inactive); in assay [5], 0.32% (inactive).

Regarding `CCCc1nc2ccccc2c2nc(N)nn12`, the viability is 99.8% (inactive) in assay [1], 94.1% (inactive) in assay [2], 81.8% in assay [3] (setting [6]) and 94.1% in assay [3] (setting [7]). Besides, the differential viability (reversal) in assay [3] (H69AR cells + 2 uM doxorubicin) was 12.3% (inactive). The inhibition in assay [4] was -5.26% (inactive); in assay [5], 0.95% (inactive).

Turning to `CC1(C)CC(=O)c2c(O)cc(O)cc2O1`, the viability in assay [1] was 107% (inactive); in assay [2], 99.7% (inactive); in assay [3] (setting [6]), 84.3%; in assay [3] (setting [7]), 99.7%. In addition, in assay [3] (H69AR cells + 2 uM doxorubicin), the differential viability (reversal) is 15.4% (inactive). For the same compound, the inhibition in assay [4] was -8.42% (inactive); in assay [5], -1.43% (inactive).

With `O=C(c1ncn[nH]1)N1CCN(c2nc(-c3ccccc3)cs2)CC1`, the viability in assay [1] is 104% (inactive); in assay [2] it was 94.5% (inactive); in assay [3] (setting [6]), 90.9%; in assay [3] (setting [7]), 94.5%. In assay [3] (H69AR cells + 2 uM doxorubicin), the differential viability (reversal) was 3.58% (inactive). The inhibition in assay [4] was -1.73% (inactive); in assay [5], 9.68% (inactive).

Take `C=CCn1c(=O)[nH]c2cc(C(=O)N3CCN(c4ccc(C(C)=O)cc4)CC3)ccc2c1=O`: the viability in assay [1] is 68.5% (inactive); in assay [2], 92.4% (inactive); in assay [3] (setting [6]), 79%; in assay [3] (setting [7]), 92.4%. Further, the differential viability (reversal) in assay [3] (H69AR cells + 2 uM doxorubicin) is 13.4% (inactive). The results for the inhibition in assay [4] and in assay [5] were -1.97% (inactive) and -5.71% (inactive), respectively.

Regarding `Cc1cc(N2C(=O)C(=O)/C(=C(/O)c3ccc(F)cc3)C2c2ccc(F)cc2)no1` (stereo not given), the viability in assay [1] is 78.3% (inactive); in assay [2] it was 91.3% (inactive); in assay [3] (setting [6]) it was 87.8%; in assay [3] (setting [7]), 91.3%. Also, the differential viability (reversal) in assay [3] (H69AR cells + 2 uM doxorubicin) was 3.5% (inactive). In addition, the inhibition was -5.47% (inactive) in assay [4] and 5.08% (inactive) in assay [5].

As for `CCc1ccc(NC(=O)c2cc(-c3ccco3)on2)cc1`, the viability in assay [1] was 75.1% (inactive); in assay [2] it was 91.3% (inactive); in assay [3] (setting [6]), 108%; in assay [3] (setting [7]), 91.3%. Further, the differential viability (reversal) in assay [3] (H69AR cells + 2 uM doxorubicin) was -16.3% (inactive). Moreover, the inhibition is -1.45% (inactive) in assay [4] and -4.6% (inactive) in assay [5].

Consider `O=C(CN1CCN(c2ncc(C(F)(F)F)cc2Cl)CC1)Nc1ccc2c(c1)OCO2`, for which the viability is 85.7% (inactive) in assay [1], 93.2% (inactive) in assay [2], 92.9% in assay [3] (setting [6]) and 93.2% in assay [3] (setting [7]). The differential viability (reversal) in assay [3] (H69AR cells + 2 uM doxorubicin) was 0.28% (inactive). For the same compound, the results for the inhibition in assay [4] and in assay [5] were 0.65% (inactive) and -4.29% (inactive), respectively.

For the compound `CCOC(=O)C1=C(CC)Nc2ccccc2N=C1NC(=O)Nc1ccccc1OC`, the viability in assay [1] is 50.5% (inactive); in assay [2], 74% (inactive); in assay [3] (setting [6]), 74.5%; in assay [3] (setting [7]), 74%. The differential viability (reversal) in assay [3] (H69AR cells + 2 uM doxorubicin) was -0.52% (inactive). For the same compound, the inhibition in assay [4] is 0.52% (inactive); in assay [5], 1.11% (inactive).

As to `COCC(=O)N(Cc1ccccc1)c1ccccn1`, the viability was 83.3% (inactive) in assay [1], 90.1% (inactive) in assay [2], 91.3% in assay [3] (setting [6]) and 90.1% in assay [3] (setting [7]). Also, in assay [3] (H69AR cells + 2 uM doxorubicin), the differential viability (reversal) is -1.27% (inactive). Besides, the figures for the inhibition in assay [4] and in assay [5] were -5.32% (inactive) and 9.37% (inactive), respectively.

Turning to `CCCCc1cc(=O)oc2c(CN3CCCC3)c(O)c(Cl)cc12`, the viability in assay [1] was 98.2% (inactive); in assay [2] it was 96.6% (inactive); in assay [3] (setting [6]), 93.3%; in assay [3] (setting [7]) it was 96.6%. Moreover, the differential viability (reversal) in assay [3] (H69AR cells + 2 uM doxorubicin) was 3.32% (inactive). Moreover, the inhibition in assay [4] was -3.16% (inactive); in assay [5], 3.33% (inactive).

Consider `O=C(CN(c1ccc(F)cc1)S(=O)(=O)c1ccc2c(c1)OCCO2)NCC1CCCO1` (stereo not given), for which the viability in assay [1] is 96.5% (inactive); in assay [2] it was 100% (inactive); in assay [3] (setting [6]), 87.1%; in assay [3] (setting [7]), 100%. For the same compound, the differential viability (reversal) in assay [3] (H69AR cells + 2 uM doxorubicin) is 13.4% (inactive). Further, the inhibition in assay [4] is -3.42% (inactive); in assay [5], 2.54% (inactive).

On to `COc1ccccc1NC1=NC2(CCCC2)N=C(N)N1`, for which the viability in assay [1] is 91.3% (inactive); in assay [2], 99.7% (inactive); in assay [3] (setting [6]), 90.9%; in assay [3] (setting [7]), 99.7%. Also, the differential viability (reversal) in assay [3] (H69AR cells + 2 uM doxorubicin) is 8.79% (inactive). The values for the inhibition in assay [4] and in assay [5] were -2.6% (inactive) and 3.02% (inactive), respectively.

Take `O=C(Nc1ccc(N2CCOCC2)cc1)C1CC1`: the viability was 109% (inactive) in assay [1], 97.1% (inactive) in assay [2], 89% in assay [3] (setting [6]) and 97.1% in assay [3] (setting [7]). Also, the differential viability (reversal) in assay [3] (H69AR cells + 2 uM doxorubicin) is 8.07% (inactive). Moreover, the figures for the inhibition in assay [4] and in assay [5] were -5.33% (inactive) and 3.49% (inactive), respectively.

Regarding `CCCOc1ccc(N2C(=O)CC(NCCCN3CCC(C(N)=O)CC3)C2=O)cc1` (stereo not given), the viability in assay [1] was 121% (inactive); in assay [2], 88.6% (inactive); in assay [3] (setting [6]), 91.9%; in assay [3] (setting [7]) it was 88.6%. For the same compound, the differential viability (reversal) in assay [3] (H69AR cells + 2 uM doxorubicin) is -3.32% (inactive). Besides, the results for the inhibition in assay [4] and in assay [5] were -1.97% (inactive) and 1.27% (inactive), respectively.

The values are drawn from PubChem BioAssay.
